Calls of active or inactive are those of the source. No cut-off for these calls is given here.
Assays:
[1] = Cytotoxicity against bovine endothelial cells at 12.5 uM; format: cell-based, Bos taurus; details: cattle, endothelial cell
Endothelial cell [2] = experiment: Antiangiogenic activity in bovine endothelial cells assessed as inhibition of cell migration at 12.5 uM; format: functional, cell-based; details: Bos taurus
[3] = Cytotoxicity against bovine endothelial cells at 50 uM; format: cell-based, Bos taurus; details: cattle, endothelial cell
Endothelial cell [4] = experiment: Antiangiogenic activity in bovine endothelial cells assessed as inhibition of cell migration at 50 uM; format: functional, cell-based; details: Bos taurus
Solanum lycopersicum [5] = experiment: Inhibition of tomato seedling growth at 100 uM; format: functional
How it was run: (§1)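 Tomato seedlings were conditioned 24 h in water, which was then replaced with filter-sterilized (0.2 µm) test solutions at 2, 0.2, 0.1 or 0.01 mM. Phytotoxic symptoms and root growth inhibition were scored at 24, 48 and 72 h. Each assay was run twice on 10 replicate seedlings.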

Solanum lycopersicum [6] = experiment: Induction of necrotic symptoms in tomato leaves up to 2 mM by tomato seedling bioassay; format: functional, organism-based; how it was run: as §1
Solanum lycopersicum [7] = experiment: Inhibition of tomato seedling growth at 200 uM; format: functional, organism-based; how it was run: as §1
Solanum lycopersicum [8] = experiment: Inhibition of tomato seedling growth at 10 uM; format: functional; set-up: scale not given: the % may be the effect or the level left; how it was run: as §1

For `O=C(O)c1cc(O)c(C2OC(=O)c3c(O)cc(O)cc32)c(O)c1` (stereo not given) [CRYPHONECTRIC ACID], the Activity [1] was “Non-toxic”, the Activity (Endothelial cell [2]) was “inactive” and the Activity [3] was “Non-toxic”. For the same compound, the Activity (Endothelial cell [4]) was “inactive”, the Activity (Solanum lycopersicum [5]) was “Active” and the Activity (Solanum lycopersicum [6]) was “inactive”.

With `COc1cc(O)c2c(=O)oc(CC(C)O)cc2c1` (stereo not given) [DIAPORTHIN] the Activity (Solanum lycopersicum [7]) was “Active”, the Activity (Solanum lycopersicum [5]) was 75% and the Activity (Solanum lycopersicum [6]) was “inactive”. For the same compound, the Activity (Solanum lycopersicum [8]) was 50%.

Source: ChEMBL document CHEMBL1159304, “Cryphonectric acid and other minor metabolites from a hypovirulent strain of Cryphonectria parasitica” (J Nat Prod, 2002)
